The values below come from ChEMBL document CHEMBL1141385, “Lignans from Dysosma versipellis with inhibitory effects on prostate cancer cell lines” (J Nat Prod, 2007).

The test system of one assay is LNCaP. Description: Cytotoxicity against androgen sensitive human LNCaP cells. The format is cell-based. In outline:
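LNCaP (androgen-sensitive human prostate cancer) cells kept as monolayers in DMEM with 10% FBS, 2 mM L-glutamine, penicillin/streptomycin, 5% CO2. Seeded at 5000 cells/well, attached overnight, then exposed to compounds or DMSO vehicle for 48 h. MTS added for 2–4 h at 37 °C; formazan absorbance read at 490 nm. At least three experiments, each in triplicate.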

The next assay deals with PC-3. As to the kind of experiment: Cytotoxicity against androgen-independent human PC3 cells. The format is cell-based. In outline:
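PC-3 (androgen-independent human prostate cancer) cells kept as monolayers in DMEM with 10% FBS, 2 mM L-glutamine, penicillin/streptomycin, 5% CO2. Plated at 3000 cells/well and left to attach overnight. Treated with compounds or DMSO vehicle for 48 h. Viability read by MTS (2–4 h, 37 °C) as absorbance at 490 nm. Run at least three times in triplicate.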

For `COc1cc([C@@H]2c3cc4c(cc3C[C@H]3COC(=O)[C@@H]32)OCO4)cc(OC)c1O` [4'-DEMETHYLDEOXYPODOPHYLLOTOXIN], the IC50 came out at 150 nM in the assay with LNCaP and 140 nM with PC-3.
Take `COc1cc([C@@H]2c3cc4c(cc3[C@H](O)[C@H]3COC(=O)[C@H]23)OCO4)cc(OC)c1OC` [PODOFILOX]: the IC50 in the assay with LNCaP was found to be 31 nM; with PC-3, 34 nM.
As for `COc1cc([C@@H]2c3cc4c(cc3C[C@H]3COC(=O)[C@@H]32)OCO4)cc(OC)c1OC` [DESOXYPODOPHYLLOTOXIN], the IC50 in the assay on LNCaP amounted to 30 nM; in the assay with PC-3, 32 nM.
With `COc1cc(O)cc([C@@H](O)[C@@H]2CO[C@@H](c3ccc(O)c(OC)c3)[C@@H]2CO)c1` [DYSOSMAROL], the 50% inhibitory concentration (IC50) in the assay on LNCaP and with PC-3 was 16000 nM throughout.
In the case of `COc1cc([C@@H]2c3cc4c(cc3[C@H](O)[C@H]3COC(=O)[C@H]23)OCO4)cc(OC)c1O`, the IC50 in the assay with LNCaP is 56 nM; in the assay with PC-3 it was 82 nM.
Consider `COc1cc2c(O)c3c(c(-c4ccc5c(c4)OCO5)c2cc1OC)C(=O)OC3` [DIPHYLLIN], for which the IC50 with LNCaP turned out to be 11500 nM; with PC-3, 7200 nM.

A word on the IC50: it is the midpoint of a concentration-inhibition curve. The low end stands for inhibition by little substance, the high end for a need for much substance.
